# Measured values taken from ChEMBL document CHEMBL1157803 (J Med Chem, 2010).
# Active and inactive are the calls of the source. No cut-off for these calls is given here.
# Columns and labels:
# [1] = test system: Trypanosoma cruzi; test: Antitrypanosomal activity against Trypanosoma cruzi Tulahuen amastigotes infected in […] 3T3 cells after 7 days by alamar blue assay; type: functional, organism-based; settings: NIH3T3, 168 h
# In short: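 T. cruzi amastigotes grown inside mammalian host 3T3 cells were exposed to compounds to measure parasite killing.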
# [2] = Inhibition of rat recombinant PFT expressed in insect Sf9 cells by scintillation proximity assay
# [3] = target: Cytochrome P450 3A4 (Homo sapiens, UniProt P08684); test: Inhibition of human recombinant CYP3A4; type: ADME
# Sequence of Cytochrome P450 3A4 (P08684 whole entry): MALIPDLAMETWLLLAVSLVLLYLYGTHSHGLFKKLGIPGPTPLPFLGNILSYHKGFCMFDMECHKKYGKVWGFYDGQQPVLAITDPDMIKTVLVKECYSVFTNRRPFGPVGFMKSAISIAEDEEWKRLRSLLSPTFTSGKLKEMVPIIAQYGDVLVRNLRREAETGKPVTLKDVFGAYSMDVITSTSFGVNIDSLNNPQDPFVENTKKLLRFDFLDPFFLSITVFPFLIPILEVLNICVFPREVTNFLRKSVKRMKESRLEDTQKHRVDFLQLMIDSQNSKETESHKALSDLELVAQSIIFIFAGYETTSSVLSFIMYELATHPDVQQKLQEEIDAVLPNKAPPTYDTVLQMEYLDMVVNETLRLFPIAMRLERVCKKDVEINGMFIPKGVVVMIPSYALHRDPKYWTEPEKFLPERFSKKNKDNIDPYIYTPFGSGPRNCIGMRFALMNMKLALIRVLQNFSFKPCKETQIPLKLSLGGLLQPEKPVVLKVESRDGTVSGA
# [4] = target: Sterol 14-alpha demethylase (Trypanosoma cruzi (strain CL Brener)) (UniProt Q7Z1V1); test: Binding affinity to Trypanosoma cruzi recombinant lanosterol 14-alpha-demethylase by optical spectroscopy
# Sequence of Sterol 14-alpha demethylase (Trypanosoma cruzi (strain CL Brener)) (Q7Z1V1 whole entry, looked up): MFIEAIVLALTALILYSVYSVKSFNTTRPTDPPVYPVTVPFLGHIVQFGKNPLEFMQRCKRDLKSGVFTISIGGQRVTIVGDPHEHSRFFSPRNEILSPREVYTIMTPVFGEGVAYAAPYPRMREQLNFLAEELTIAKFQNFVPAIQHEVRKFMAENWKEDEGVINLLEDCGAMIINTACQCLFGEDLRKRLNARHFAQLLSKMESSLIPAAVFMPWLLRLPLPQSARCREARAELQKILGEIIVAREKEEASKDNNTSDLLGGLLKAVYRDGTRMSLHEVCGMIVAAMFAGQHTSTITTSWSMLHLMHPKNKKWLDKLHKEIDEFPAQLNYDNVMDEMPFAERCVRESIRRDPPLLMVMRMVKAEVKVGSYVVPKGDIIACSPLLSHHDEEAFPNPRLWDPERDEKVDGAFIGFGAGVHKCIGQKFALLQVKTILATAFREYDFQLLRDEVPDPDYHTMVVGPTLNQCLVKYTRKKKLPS
# In short: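 Recombinant T. cruzi lanosterol 14α-demethylase at 1.4 μM was titrated with 0.2–2 μM compound. Binding was followed by difference optical spectroscopy of the visible heme Soret band.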
# [5] = test system: Trypanosoma cruzi; test: Ratio of EC50 for tipifarnib to drug for antitrypanosomal activity against Trypanosoma cruzi Tulahuen amastigotes infected in […] 3T3 cells after 7 days by alamar blue assay; type: functional, NIH3T3
SMILES,EC50 [1],IC50 [2],IC50 [3],Activity [4],Ratio EC50 [5]
COC(c1ccc(Cl)cc1)(c1ccc2c(c1)c(-c1ccc(F)cc1)cc(=O)n2C)c1cncn1C (centres undefined),0.0005 µM,0.991 µM,–,–,–
COC(c1ccc(C(F)(F)F)cc1)(c1ccc2c(c1)c(-c1cccc(Cl)c1)cc(=O)n2C)c1cncn1C (centres undefined),0.005 µM,–,–,–,–
COC(c1ccc(Cl)cc1)(c1ccc2c(c1)c(-c1ccccc1F)cc(=O)n2C)c1cncn1C (centres undefined),0.0008 µM,1.87 µM,–,–,–
CCc1ccc(C(OC)(c2ccc3c(c2)c(-c2cccc(Cl)c2)cc(=O)n3C)c2cncn2C)cc1 (centres undefined),0.01 µM,–,–,–,–
CCn1cncc1C(N)(c1ccc(Cl)cc1)c1ccc2c(c1)c(-c1cccc(Cl)c1)cc(=O)n2C (centres undefined),0.118 µM,0.028 µM,–,–,–
COC(c1ccc2ccccc2c1)(c1ccc2c(c1)c(-c1cccc(Cl)c1)cc(=O)n2C)c1cncn1C (centres undefined),0.0022 µM,2.3 µM,–,–,–
COC(c1ccc(Cl)cc1)(c1ccc2c(c1)c(-c1ccc(C)cc1)cc(=O)n2C)c1cncn1C (centres undefined),0.002 µM,0.41 µM,–,–,–
Cn1cncc1C(O)(c1ccc(Cl)cc1)c1ccc2c(c1)c(-c1cccc(Cl)c1)cc(=O)n2C (centres undefined),0.017 µM,0.008 µM,–,–,–
COC(c1ccc(Cl)cc1)(c1ccc2c(c1)c(-c1cccc(-c3ccccc3)c1)cc(=O)n2C)c1cncn1C (centres undefined),0.32 µM,–,–,–,–
COC(c1ccc(C)cc1)(c1ccc2c(c1)c(-c1cccc(Cl)c1)cc(=O)n2C)c1cncn1C (centres undefined),0.003 µM,–,–,–,–
CCn1cncc1C(OC)(c1ccc(Cl)cc1)c1ccc2c(c1)c(-c1cccc(Cl)c1)cc(=O)n2C (centres undefined),0.003 µM,0.97 µM,–,–,–
Cn1cncc1[C@@](N)(c1ccc(Cl)cc1)c1ccc2c(c1)c(-c1cccc(Cl)c1)cc(=O)n2C [TIPIFARNIB],–,0.0007 µM,–,–,–
CCCOC(c1ccc(Cl)cc1)(c1ccc2c(c1)c(-c1cccc(Cl)c1C)cc(=O)n2C)c1cncn1C (centres undefined),0.069 µM,> 5 µM,–,–,–
COC(c1ccc(Cl)cc1)(c1ccc2c(c1)c(-c1cccc(F)c1)cc(=O)n2C)c1cncn1C (centres undefined),0.0011 µM,0.343 µM,–,–,–
COC(c1ccc(Cl)cc1)(c1ccc2c(c1)c(-c1ccccc1C(F)(F)F)cc(=O)n2C)c1cncn1C (centres undefined),0.0008 µM,> 5 µM,–,–,–
COC(c1ccc(Cl)cc1)(c1ccc2c(c1)c(-c1ccccc1)cc(=O)n2C)c1cncn1C (centres undefined),0.0008 µM,0.33 µM,2.35 µM,–,–
COC(c1ccc(Cl)cc1)(c1ccc2c(c1)c(-c1c(F)cccc1F)cc(=O)n2C)c1cncn1C (centres undefined),0.00031 µM,> 10 µM,0.275 µM,Active,–

SMILES,EC50 [1],IC50 [2],IC50 [3],Activity [4],Ratio EC50 [5]
Cc1c(Cl)cccc1-c1cc(=O)n(C)c2ccc(C(O)(c3ccc(Cl)cc3)c3cncn3C)cc12 (centres undefined),0.112 µM,0.796 µM,–,–,–
COC(c1ccc(Cl)cc1)(c1ccc2c(c1)c(-c1c(Cl)cccc1Cl)cc(=O)n2C)c1cncn1C (centres undefined),0.00321 µM,> 10 µM,–,–,–
COC(c1ccc(Cl)cc1)(c1ccc2c(c1)c(-c1cccc(Cc3ccccc3)c1)cc(=O)n2C)c1cncn1C (centres undefined),0.083 µM,–,–,–,–
CCn1cncc1C(NC)(c1ccc(Cl)cc1)c1ccc2c(c1)c(-c1cccc(Cl)c1)cc(=O)n2C (centres undefined),0.1 µM,0.066 µM,–,–,–
COC(c1ccc(Cl)cc1)(c1ccc2c(c1)c(-c1ccccc1C)cc(=O)n2C)c1cncn1C (centres undefined),0.0007 µM,3.26 µM,–,–,–
COC(c1ccc(Cl)cc1)(c1ccc2c(c1)c(-c1cccc(C)c1)cc(=O)n2C)c1cncn1C (centres undefined),0.0012 µM,0.085 µM,–,–,–
COC(c1ccc(Cl)cc1)(c1ccc2c(c1)c(-c1cccc(Cl)c1C)cc(=O)n2C)c1cncn1C (centres undefined),0.0006 µM,> 5 µM,–,–,10
CNC(c1ccc(Cl)cc1)(c1ccc2c(c1)c(-c1cccc(Cl)c1C)cc(=O)n2C)c1cncn1C (centres undefined),0.005 µM,0.957 µM,–,–,–
COC(c1ccc(C(C)C)cc1)(c1ccc2c(c1)c(-c1cccc(Cl)c1)cc(=O)n2C)c1cncn1C (centres undefined),0.033 µM,–,–,–,–
COC(c1ccc(Cl)cc1)(c1ccc2c(c1)c(-c1ccc(Cl)cc1)cc(=O)n2C)c1cncn1C (centres undefined),0.00082 µM,6.04 µM,0.923 µM,–,–
COC(c1ccc(Cl)cc1)(c1ccc2c(c1)c(-c1c(C)cccc1C)cc(=O)n2C)c1cncn1C (centres undefined),0.0018 µM,> 10 µM,–,–,–
CCOC(c1ccc(Cl)cc1)(c1ccc2c(c1)c(-c1cccc(Cl)c1C)cc(=O)n2C)c1cncn1C (centres undefined),0.027 µM,> 10 µM,–,–,–
COC(c1ccc(Cl)cc1)(c1ccc2c(c1)c(-c1cc(C)cc(C)c1)cc(=O)n2C)c1cncn1C (centres undefined),0.0014 µM,0.47 µM,–,–,–
CCn1cncc1C(O)(c1ccc(Cl)cc1)c1ccc2c(c1)c(-c1cccc(Cl)c1)cc(=O)n2C (centres undefined),0.228 µM,0.03 µM,–,–,–
COC(c1ccc(Cl)cc1)(c1ccc2c(c1)c(-c1cccc(C(F)(F)F)c1)cc(=O)n2C)c1cncn1C (centres undefined),0.012 µM,1.32 µM,–,–,–
COC(c1ccc(Cl)cc1)(c1ccc2c(c1)c(-c1cccc(Cl)c1)cc(=O)n2C)c1cncn1C (centres undefined),0.0031 µM,0.065 µM,–,–,–
